Structures are written as SMILES. Values after ≈ are worked out from the molar mass of the structure shown. Some results are limits rather than exact numbers.

In assay [1] the test system is Streptococcus mutans. The experiment in a line: Antibacterial activity against Streptococcus mutans ATCC 25175 after 24 hrs by broth microdilution method. Conditions: ATCC 25175, 24 h.
Assay [2] concerns Streptococcus sanguinis. The experiment in a line: Antibacterial activity against Streptococcus sanguinis ATCC 10556 after 48 hrs by broth microdilution method. It is filed as functional. Conditions: ATCC 10556, 48 h. On the technique in general: Broth dilution looks for growth in wells or tubes with falling amounts of substance.
Assay [3] has as its system Streptococcus sanguinis. Nature of the assay: Antibacterial activity against Streptococcus sanguinis ATCC 10556 after 24 hrs by broth microdilution method. Conditions: ATCC 10556, 24 h.
Assay [4] concerns Fusobacterium nucleatum. Nature of the assay: Antibacterial activity against Fusobacterium nucleatum ATCC 10953 after 48 hrs by broth microdilution method. Conditions: ATCC 10953, 48 h. It is filed as functional. The procedure, abridged:
(§1)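 Broth microdilution MIC for obligate anaerobes, run in their growth media (Wilkins–Chalgren for F. nucleatum and P. intermedia; supplemented Todd Hewitt broth for P. gingivalis). Inoculum suspended in Brucella broth, final 5 × 10^6 cfu/ml. Twofold dilutions, final 0.12–128 µg/ml. Incubated anaerobically (90% N2/5% H2/5% CO2) at 37 °C for 48 h; MIC is the lowest concentration without turbidity.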

Assay [5] deals with Actinomyces viscosus. The experiment in a line: Antibacterial activity against Actinomyces viscosus ATCC 15987 after 48 hrs by broth microdilution method. Conditions: ATCC 15987, 48 h. It is filed as functional.
In assay [6] the test system is Streptococcus mutans. The experiment in a line: Antibacterial activity against Streptococcus mutans ATCC 25175 after 48 hrs by broth microdilution method. It is filed as functional. Conditions: ATCC 25175, 48 h.
In assay [7] the test system is Actinomyces viscosus. The experiment in a line: Antibacterial activity against Actinomyces viscosus ATCC 15987 after 24 hrs by broth microdilution method. Conditions: ATCC 15987, 24 h.
Assay [8] deals with Prevotella intermedia. The experiment in a line: Antibacterial activity against Prevotella intermedia ATCC 25611 after 48 hrs by broth microdilution method. In kind it is functional. Conditions: ATCC 25611, 48 h. The procedure, abridged:
as §1

For assay [9], the system named is Porphyromonas gingivalis. The experiment in a line: Antibacterial activity against Porphyromonas gingivalis ATCC 33277 after 48 hrs by broth microdilution method. It is filed as functional. Conditions: ATCC 33277, 48 h. The procedure, abridged:
as §1

In general, MIC refers to the lowest concentration found to suppress growth. A low value points to inhibition by little substance. By MBC is commonly meant the lowest tested concentration that kills the bacteria rather than only halting them. A high value points to less potent killing. Consider `CCCOc1ccc(/C=C/[C@@](C)(/C=C/c2ccc(O)cc2)CCC=C(C)C)cc1Cl`, for which the MIC came to 32 µg/mL (≈ 75.3 µM) in assay [1]; 16 µg/mL (≈ 37.6 µM) in assay [3]; 64 µg/mL (≈ 151 µM) in assay [4]; 32 µg/mL (≈ 75.3 µM) in [7]; 16 µg/mL (≈ 37.6 µM) in [8]; 4 µg/mL (≈ 9.41 µM) in assay [9]. Also, the minimum bactericidal concentration (MBC) in assay [2] amounted to 32 µg/mL (≈ 75.3 µM); in assay [4], 128 µg/mL (≈ 301 µM); in [5], 64 µg/mL (≈ 151 µM); in [6], 8 µg/mL (≈ 18.8 µM); in assay [8] it was 32 µg/mL (≈ 75.3 µM); in assay [9], 4 µg/mL (≈ 9.41 µM).
`C=C[C@@](C)(/C=C/c1ccc(O)c(N)c1)CCC=C(C)C`: the MIC in assay [1] was 16 µg/mL (≈ 59 µM); in [3], 16 µg/mL (≈ 59 µM); in assay [4], 32 µg/mL (≈ 118 µM); in assay [7] it was 16 µg/mL (≈ 59 µM); in assay [8], 16 µg/mL (≈ 59 µM); in [9] it was 2 µg/mL (≈ 7.37 µM). The MBC was 32 µg/mL (≈ 118 µM) in assay [2]; 64 µg/mL (≈ 236 µM) in [4]; 32 µg/mL (≈ 118 µM) in [5]; 32 µg/mL (≈ 118 µM) in assay [6]; 32 µg/mL (≈ 118 µM) in assay [8]; 4 µg/mL (≈ 14.7 µM) in [9].
Turning to `CC(C)=CCC[C@@](C)(/C=C/c1ccc(N)cc1)/C=C/c1ccc(O)cc1`, the MIC in [1] is 2 µg/mL (≈ 5.76 µM); in assay [3] it was 2 µg/mL (≈ 5.76 µM); in assay [4], > 128 µg/mL; in assay [7], 2 µg/mL (≈ 5.76 µM); in assay [8], 2 µg/mL (≈ 5.76 µM); in assay [9] it was 1 µg/mL (≈ 2.88 µM). Also, the minimum bactericidal concentration (MBC) is 4 µg/mL (≈ 11.5 µM) in assay [2]; > 128 µg/mL in assay [4]; 2 µg/mL (≈ 5.76 µM) in assay [5]; 4 µg/mL (≈ 11.5 µM) in [6]; 4 µg/mL (≈ 11.5 µM) in assay [8]; 2 µg/mL (≈ 5.76 µM) in assay [9].
Regarding `Oc1cc(Cl)ccc1Oc1ccc(Cl)cc1Cl` [TRICLOSAN], the minimal inhibitory concentration (MIC) was found to be 4 µg/mL (≈ 13.8 µM) in [1]; 4 µg/mL (≈ 13.8 µM) in [3]; 2 µg/mL (≈ 6.91 µM) in [4]; 4 µg/mL (≈ 13.8 µM) in assay [7]; 1 µg/mL (≈ 3.45 µM) in assay [8]; 2 µg/mL (≈ 6.91 µM) in assay [9]. For the same compound, the MBC in assay [2] is 4 µg/mL (≈ 13.8 µM); in [4], 2 µg/mL (≈ 6.91 µM); in [5], 8 µg/mL (≈ 27.6 µM); in assay [6], 8 µg/mL (≈ 27.6 µM); in [8], 1 µg/mL (≈ 3.45 µM); in assay [9], 2 µg/mL (≈ 6.91 µM).
`COc1ccc(/C=C/[C@@](C)(/C=C/c2ccc(O)cc2)CCC=C(C)C)cc1C=O`: the MIC in assay [1] was 16 µg/mL (≈ 41 µM); in assay [3], 16 µg/mL (≈ 41 µM); in [4], > 128 µg/mL; in assay [7], 16 µg/mL (≈ 41 µM); in assay [8] it was 16 µg/mL (≈ 41 µM); in assay [9], 2 µg/mL (≈ 5.12 µM). The minimal bactericidal concentration (MBC) in [2] was 32 µg/mL (≈ 81.9 µM); in [4], > 128 µg/mL; in [5], 32 µg/mL (≈ 81.9 µM); in assay [6], 16 µg/mL (≈ 41 µM); in assay [8], 32 µg/mL (≈ 81.9 µM); in assay [9], 2 µg/mL (≈ 5.12 µM).
For `C=C[C@@](C)(/C=C/c1ccc(O)cc1)CCC1OC1(C)C` (some centres undefined), the MIC in assay [1] was 128 µg/mL (≈ 470 µM); in assay [3], 128 µg/mL (≈ 470 µM); in assay [4], > 128 µg/mL; in assay [7] it was 64 µg/mL (≈ 235 µM); in assay [8] it was 64 µg/mL (≈ 235 µM); in [9] it was 32 µg/mL (≈ 117 µM). For the same compound, the MBC is > 128 µg/mL in assay [2]; > 128 µg/mL in [4]; 128 µg/mL (≈ 470 µM) in assay [5]; > 128 µg/mL in [6]; 128 µg/mL (≈ 470 µM) in assay [8]; 64 µg/mL (≈ 235 µM) in assay [9].
Consider `C=C[C@@](C)(/C=C/c1ccc(O)c([N+](=O)[O-])c1)CCC=C(C)C`, for which the minimum inhibitory concentration (MIC) was 64 µg/mL (≈ 212 µM) in assay [1]; 128 µg/mL (≈ 425 µM) in [3]; > 128 µg/mL in [4]; 128 µg/mL (≈ 425 µM) in [7]; 64 µg/mL (≈ 212 µM) in [8]; 32 µg/mL (≈ 106 µM) in [9]. The MBC was > 128 µg/mL in assay [2]; > 128 µg/mL in assay [4]; > 128 µg/mL in assay [5]; 128 µg/mL (≈ 425 µM) in [6]; 128 µg/mL (≈ 425 µM) in assay [8]; 32 µg/mL (≈ 106 µM) in assay [9].

The record behind these values is ChEMBL document CHEMBL1177882, “Novel bisstyryl derivatives of bakuchiol: targeting oral cavity pathogens” (2010).
